According to ChEMBL document CHEMBL4265871, “Novel alkylated azoles as potent antifungals” (Eur J Med Chem, 2017):
Values after ≈ are worked out from the molar mass of the structure shown.

System: not listed separately
Assay: Selectivity index, ratio of EC50 for toxicity in human BEAS2B cells to MIC100 for antifungal activity against Candida albicans ATCC 10231
Assay type: cell-based
Settings: BEAS-2B cells, read-out: Selectivity Index
Procedure, shortened: (§1)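 Selectivity index is the EC50 against the mammalian line (A549 or BEAS-2B) divided by the MIC against the given fungal strain.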

Question: For `CCCCCCCCC(O)(Cn1cncn1)c1ccc(F)cc1F` (configuration not stated), which selectivity ratio is on record?
Answer: 7

System: Candida albicans
Assay: Antifungal activity against ITC and FLC-susceptible Candida albicans ATCC MYA-2876 incubated for 48 hrs by modified CLSI M27-A3 protocol based method
Assay type: functional
Settings: ATCC MYA-2876, 48 h
Procedure, shortened: (§2)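 Because these Candida strains show trailing growth, MIC-2 was read, meaning 50% growth inhibition. Caspofungin and voriconazole were tested here; other controls came from earlier work.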

Question: With `CCCCCCCCC(O)(Cn1cncn1)c1ccc(F)cc1F` (configuration not stated) as the compound, how does the MIC50 read?
Answer: 5.8 µM (≈ 1.96 µg/mL)

System: Candida parapsilosis
Assay: Antifungal activity against Candida parapsilosis ATCC 22019 incubated for 48 hrs by modified CLSI M27-A3 protocol based method
Assay type: functional
Settings: Lodderomyces parapsilosis, ATCC 22019, 48 h; read-out: MIC100
Procedure, shortened: (§3)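 For C. albicans ATCC 10231, C. krusei ATCC 6258 and C. parapsilosis ATCC 22019, MIC-0 was read, meaning complete growth inhibition. For azole controls, MIC-2 (50% growth inhibition) was reported instead. Caspofungin and voriconazole were tested here; other controls came from earlier work.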

Question: For `CCCCCCCCC(O)(Cn1cncn1)c1ccc(F)cc1F` (configuration not stated), which MIC is on record?
Answer: ≤ 0.18 µM

System: not listed separately
Assay: Selectivity index, ratio of EC50 for toxicity in human A549 cells to MIC50 for antifungal activity against ITC and FLC-susceptible Candida albicans ATCC MYA-2876
Assay type: cell-based
Settings: read-out: Selectivity Index
Procedure, shortened: as §1

Question: For `CCCCCCCCC(O)(Cn1cncn1)c1ccc(F)cc1F` (configuration not stated), which selectivity ratio is on record?
Answer: 6

System: Nakaseomyces glabratus
Assay: Antifungal activity against Candida glabrata ATCC 2001 incubated for 48 hrs by modified CLSI M27-A3 protocol based method
Assay type: functional
Settings: ATCC 2001, 48 h

Question: Which MIC50 does the source give for `CCCCCCCCC(O)(Cn1cncn1)c1ccc(F)cc1F` (configuration not stated) here?
Answer: 5.8 µM (≈ 1.96 µg/mL)

System: not listed separately
Assay: Hemolytic activity in mouse erythrocytes assessed as hemolysis level at 3.9 ug/ml incubated for 1 hr at 37 degC
Assay type: ADME, cell-based, Erythrocyte
Settings: read-out: Activity
Procedure, shortened: (§4)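 Mouse erythrocytes incubated 1 h at 37 °C with test agents over 1.95 to 125 µg/mL. Percent lysis is read for each concentration.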

Question: For `CCCCCCCCC(O)(Cn1cncn1)c1ccc(F)cc1F` (configuration not stated), which hemolysis at 1 h, 3.9 ug/ml is on record?
Answer: 0%

System: not listed separately
Assay: Selectivity index, ratio of […] for toxicity in human A549 cells to MIC50 for antifungal activity against Aspergillus nidulans ATCC 38163
Assay type: cell-based
Settings: read-out: Selectivity Index

Question: With `CCCCCCCCC(O)(Cn1cncn1)c1ccc(F)cc1F` (configuration not stated) as the compound, how does the selectivity ratio read?
Answer: 25

System: not listed separately
Assay: Hemolytic activity in mouse erythrocytes assessed as hemolysis level at 1.95 ug/ml incubated for 1 hr at 37 degC
Assay type: ADME, cell-based, Erythrocyte
Settings: read-out: Activity
Procedure, shortened: as §4

Question: Which hemolysis at 1 h, 1.95 ug/ml does the source give for `CCCCCCCCC(O)(Cn1cncn1)c1ccc(F)cc1F` (configuration not stated) here?
Answer: 0%

System: not listed separately
Assay: Selectivity index, ratio of EC50 for toxicity in human BEAS2B cells to MIC50 for antifungal activity against Candida glabrata ATCC 2001
Assay type: cell-based
Settings: BEAS-2B cells, read-out: Selectivity Index
Procedure, shortened: as §1

Question: With `CCCCCCCCC(O)(Cn1cncn1)c1ccc(F)cc1F` (configuration not stated) as the compound, how does the selectivity ratio read?
Answer: 7

System: not listed separately
Assay: Selectivity index, ratio of EC50 for toxicity in human BEAS2B cells to MIC50 for antifungal activity against ITC and FLC-resistant Candida albicans ATCC 1237
Assay type: cell-based
Settings: BEAS-2B cells, read-out: Selectivity Index
Procedure, shortened: as §1

Question: Which selectivity ratio does the source give for `CCCCCCCCC(O)(Cn1cncn1)c1ccc(F)cc1F` (configuration not stated) here?
Answer: 7

System: not listed separately
Assay: Selectivity index, ratio of EC50 for toxicity in human BEAS2B cells to MIC50 for antifungal activity against Candida krusei ATCC 6258
Settings: BEAS-2B cells

Question: Which selectivity ratio does the source give for `CCCCCCCCC(O)(Cn1cncn1)c1ccc(F)cc1F` (configuration not stated) here?
Answer: 54

System: not listed separately
Assay: Selectivity index, ratio of EC50 for toxicity in human BEAS2B cells to MIC50 for antifungal activity against Candida albicans ATCC 64124
Assay type: cell-based
Settings: BEAS-2B cells, read-out: Selectivity Index
Procedure, shortened: as §1

Question: For `CCCCCCCCC(O)(Cn1cncn1)c1ccc(F)cc1F` (configuration not stated), which selectivity ratio is on record?
Answer: 3

System: Aspergillus nidulans
Assay: Antifungal activity against Aspergillus nidulans ATCC 38163 incubated for 48 hrs by CLSI M38-A2 protocol based method
Assay type: functional
Settings: ATCC 38163, 48 h, read-out: MIC100

Question: Which MIC does the source give for `CCCCCCCCC(O)(Cn1cncn1)c1ccc(F)cc1F` (configuration not stated) here?
Answer: 1.4 µM (≈ 0.472 µg/mL)

System: not listed separately
Assay: Selectivity index, ratio of EC50 for toxicity in human BEAS2B cells to MIC50 for antifungal activity against ITC and FLC-susceptible Candida albicans ATCC MYA-2310
Assay type: cell-based
Settings: BEAS-2B cells, read-out: Selectivity Index
Procedure, shortened: (§5)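 Ratio of the compound's EC50 against BEAS-2B cells to its MIC against the named C. albicans strain. […] For C. albicans strains other than ATCC 10231, trailing growth meant MIC-2 was taken, meaning 50% growth inhibition.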

Question: For `CCCCCCCCC(O)(Cn1cncn1)c1ccc(F)cc1F` (configuration not stated), which selectivity ratio is on record?
Answer: 7

System: Candida albicans
Assay: Antifungal activity against ITC and FLC-susceptible Candida albicans ATCC MYA-2310 incubated for 48 hrs by modified CLSI M27-A3 protocol based method
Assay type: functional
Settings: ATCC MYA-2310, 48 h

Question: With `CCCCCCCCC(O)(Cn1cncn1)c1ccc(F)cc1F` (configuration not stated) as the compound, how does the MIC50 read?
Answer: 5.8 µM (≈ 1.96 µg/mL)

System: not listed separately
Assay: Selectivity index, ratio of EC50 for toxicity in human A549 cells to MIC50 for antifungal activity against ITC and FLC-resistant Candida albicans ATCC MYA-90819
Assay type: cell-based
Settings: read-out: Selectivity Index
Procedure, shortened: as §1

Question: With `CCCCCCCCC(O)(Cn1cncn1)c1ccc(F)cc1F` (configuration not stated) as the compound, how does the selectivity ratio read?
Answer: 6

System: not listed separately
Assay: Toxicity in human BEAS2B cells assessed as reduction in cell viability incubated for 24 hrs by resazurin dye based assay
Settings: BEAS-2B cells
Procedure, shortened: (§6)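 Toxicity tested in the nucleated lines A549 and BEAS-2B to give EC50 values. Selectivity index is EC50 against the mammalian line divided by the MIC against a given fungal strain.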

Question: For `CCCCCCCCC(O)(Cn1cncn1)c1ccc(F)cc1F` (configuration not stated), which EC50 at 24 h is on record?
Answer: 13 µg/mL (≈ 38.5 µM)

System: not listed separately
Assay: Selectivity index, ratio of EC50 for toxicity in human A549 cells to MIC50 for antifungal activity against ITC and FLC-resistant Candida albicans ATCC MYA-1003
Assay type: cell-based
Settings: read-out: Selectivity Index
Procedure, shortened: as §1

Question: For `CCCCCCCCC(O)(Cn1cncn1)c1ccc(F)cc1F` (configuration not stated), which selectivity ratio is on record?
Answer: 6

System: not listed separately
Assay: Selectivity index, ratio of EC50 for toxicity in human A549 cells to MIC for antifungal activity against Candida parapsilosis ATCC 22019
Settings: not given

Question: With `CCCCCCCCC(O)(Cn1cncn1)c1ccc(F)cc1F` (configuration not stated) as the compound, how does the selectivity ratio read?
Answer: 200

System: not listed separately
Assay: Selectivity index, ratio of EC50 for toxicity in human A549 cells to MIC50 for antifungal activity against ITC and FLC-resistant Candida albicans ATCC 1237
Assay type: cell-based
Settings: read-out: Selectivity Index
Procedure, shortened: as §1

Question: For `CCCCCCCCC(O)(Cn1cncn1)c1ccc(F)cc1F` (configuration not stated), which selectivity ratio is on record?
Answer: 6

System: Candida albicans
Assay: Antifungal activity against Candida albicans ATCC 64124 incubated for 48 hrs by modified CLSI M27-A3 protocol based method
Assay type: functional
Settings: ATCC 64124, 48 h

Question: Which MIC50 does the source give for `CCCCCCCCC(O)(Cn1cncn1)c1ccc(F)cc1F` (configuration not stated) here?
Answer: 11.6 µM (≈ 3.91 µg/mL)

System: not listed separately
Assay: Selectivity index, ratio of EC50 for toxicity in human A549 cells to MIC50 for antifungal activity against Candida albicans ATCC 64124
Assay type: cell-based
Settings: read-out: Selectivity Index
Procedure, shortened: as §1

Question: Which selectivity ratio does the source give for `CCCCCCCCC(O)(Cn1cncn1)c1ccc(F)cc1F` (configuration not stated) here?
Answer: 3

System: not listed separately
Assay: in vitro
Settings: mouse, mouse erythrocytes

Question: For `CCCCCCCCC(O)(Cn1cncn1)c1ccc(F)cc1F` (configuration not stated), which hemolysis at 1 h, 62.5 ug/ml is on record?
Answer: 69%

System: Pichia kudriavzevii
Assay: Antifungal activity against Candida krusei ATCC 6258 incubated for 48 hrs by modified CLSI M27-A3 protocol based method
Assay type: functional
Settings: ATCC 6258, 48 h, read-out: MIC100
Procedure, shortened: as §3

Question: Which MIC does the source give for `CCCCCCCCC(O)(Cn1cncn1)c1ccc(F)cc1F` (configuration not stated) here?
Answer: 0.71 µM (≈ 0.24 µg/mL)

System: not listed separately
Assay: Selectivity index, ratio of EC50 for toxicity in human BEAS2B cells to MIC50 for antifungal activity against ITC and FLC-susceptible Candida albicans ATCC MYA-2876
Assay type: cell-based
Settings: BEAS-2B cells, read-out: Selectivity Index
Procedure, shortened: as §5

Question: Which selectivity ratio does the source give for `CCCCCCCCC(O)(Cn1cncn1)c1ccc(F)cc1F` (configuration not stated) here?
Answer: 7

System: not listed separately
Assay: Selectivity index, ratio of EC50 for toxicity in human A549 cells to MIC50 for antifungal activity against Candida krusei ATCC 6258
Settings: not given

Question: Which selectivity ratio does the source give for `CCCCCCCCC(O)(Cn1cncn1)c1ccc(F)cc1F` (configuration not stated) here?
Answer: 50

System: not listed separately
Assay: Selectivity index, ratio of EC50 for toxicity in human BEAS2B cells to MIC50 for antifungal activity against ITC and FLC-resistant Candida albicans ATCC MYA-1003
Assay type: cell-based
Settings: BEAS-2B cells, read-out: Selectivity Index
Procedure, shortened: as §1

Question: For `CCCCCCCCC(O)(Cn1cncn1)c1ccc(F)cc1F` (configuration not stated), which selectivity ratio is on record?
Answer: 7

System: Candida albicans
Assay: Antifungal activity against ITC and FLC-resistant Candida albicans ATCC MYA-1003 incubated for 48 hrs by modified CLSI M27-A3 protocol based method
Assay type: functional
Settings: ATCC MYA-1003, 48 h
Procedure, shortened: as §2

Question: For `CCCCCCCCC(O)(Cn1cncn1)c1ccc(F)cc1F` (configuration not stated), which MIC50 is on record?
Answer: 5.8 µM (≈ 1.96 µg/mL)

System: not listed separately
Assay: Hemolytic activity in mouse erythrocytes assessed as hemolysis level at 31.3 ug/ml incubated for 1 hr at 37 degC
Assay type: ADME, cell-based, Erythrocyte
Settings: read-out: Activity
Procedure, shortened: as §4

Question: For `CCCCCCCCC(O)(Cn1cncn1)c1ccc(F)cc1F` (configuration not stated), which hemolysis at 1 h, 31.3 ug/ml is on record?
Answer: 68.4%

System: not listed separately
Assay: Hemolytic activity in mouse erythrocytes assessed as hemolysis level at 7.8 ug/ml incubated for 1 hr at 37 degC
Assay type: ADME, cell-based, Erythrocyte
Settings: read-out: Activity
Procedure, shortened: as §4

Question: For `CCCCCCCCC(O)(Cn1cncn1)c1ccc(F)cc1F` (configuration not stated), which hemolysis at 1 h, 7.8 ug/ml is on record?
Answer: 46.8%

System: not listed separately
Assay: Toxicity in human A549 cells assessed as reduction in cell viability incubated for 24 hrs by resazurin dye based assay
Settings: not given
Procedure, shortened: as §6

Question: Which EC50 at 24 h does the source give for `CCCCCCCCC(O)(Cn1cncn1)c1ccc(F)cc1F` (configuration not stated) here?
Answer: 12 µg/mL (≈ 35.6 µM)

System: not listed separately
Assay: Selectivity index, ratio of […] for toxicity in human BEAS2B cells to MIC50 for antifungal activity against Aspergillus flavus ATCC MYA-3631
Assay type: cell-based
Settings: BEAS-2B cells, read-out: Selectivity Index

Question: Which selectivity ratio does the source give for `CCCCCCCCC(O)(Cn1cncn1)c1ccc(F)cc1F` (configuration not stated) here?
Answer: 0.4
